Activity calls are given as the source filed them. No cut-off for these calls is given here.
System: not listed separately
Experiment: Inhibition of Trypanosoma brucei LeuRS expressed in Escherichia coli BL21 (DE3)-RIPL cells assessed as decrease in [14C]-Leucine tRNA synthesis incubated for 20 mins in presence of [14C]leucine followed by incubation with ATP for 15 mins by liquid scintillation counting method
Conditions: not given
How it was run: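 T. brucei LeuRS was expressed in E. coli BL21(DE3)-RIPL. Reactions held 50 mM HEPES-KOH pH 7.8, 5 mM MgCl₂, 45 mM KCl, 1 mM DTT, 0.02% BSA, 0.4 mg/mL tRNA and [¹⁴C]leucine. They were preincubated 20 min at 37 °C without ATP, then run 15 min after adding 4 mM ATP. Three aliquots were spotted on filter paper and averaged for IC50.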

| Compound | IC50 [µM] |
| --- | --- |
| CC[C@H](C)[C@H](N)C(=O)NS(=O)(=O)c1ccc(NC(=O)COc2ccc(Br)cc2Cl)cc1 | > 1000 |
| CCOC(=O)CC[C@H](N)C(=O)NS(=O)(=O)c1ccc(NC(=O)COc2ccc(Br)cc2Cl)cc1 | > 1000 |
| CC(C)C[C@H](N)C(=O)NS(=O)(=O)c1cccc(NC(=O)COc2ccc(-c3ccccc3)cc2)c1 | 7.28 |
| COc1cccc(OCC(=O)Nc2cccc(S(=O)(=O)NC(=O)[C@@H](N)CC(C)C)c2)c1 | 2.68 |
| NS(=O)(=O)c1ccc(NC(=O)COc2ccc(Br)cc2Cl)cc1 | 191 |
| CC[C@H](C)[C@H](NC(=O)OC(C)(C)C)C(=O)NS(=O)(=O)c1ccc(NC(=O)COc2ccc(Br)cc2Cl)cc1 | 346 |
| O=C(COc1ccc(Br)cc1Cl)Nc1ccc(S(=O)(=O)NC(=O)c2ccco2)cc1 | 251 |
| CC(C)C[C@H](N)C(=O)NS(=O)(=O)c1cccc(NC(=O)COc2ccc([N+](=O)[O-])cc2)c1 | 6.81 |
| CC(C)C[C@H](N)C(=O)NS(=O)(=O)c1cccc(NC(=O)COc2ccccc2Cl)c1 | 5.69 |
| CC(C)C[C@H](NC(=O)OCc1ccccc1)C(=O)NS(=O)(=O)c1ccc(NC(=O)COc2ccc(Br)cc2Cl)cc1 | 110 |
| NS(=O)(=O)c1ccc(NC(=S)NC(=O)COc2ccc(Br)cc2Cl)cc1 | 174 |
| N[C@@H](Cc1ccccc1)C(=O)NS(=O)(=O)c1ccc(NC(=O)COc2ccc(Br)cc2Cl)cc1 | > 1000 |
| NC(=O)CC[C@H](N)C(=O)NS(=O)(=O)c1ccc(NC(=O)COc2ccc(Br)cc2Cl)cc1 | 285 |
| CC(C)C[C@H](NC(=O)OC(C)(C)C)C(=O)NS(=O)(=O)c1ccc(NC(=O)COc2ccc(Br)cc2Cl)cc1 | 404 |
| CC(C)C[C@H](N)C(=O)NS(=O)(=O)c1ccc(NC(=O)COc2ccc(Br)cc2Cl)cc1 | 38.4 |
| COc1ccc(OCC(=O)Nc2cccc(S(=O)(=O)NC(=O)[C@@H](N)CC(C)C)c2)cc1 | 3.58 |
| N[C@@H](CCC(=O)O)C(=O)NS(=O)(=O)c1ccc(NC(=O)COc2ccc(Br)cc2Cl)cc1 | 428 |
| CC(C)(C)OC(=O)N[C@@H](CCC(=O)OCc1ccccc1)C(=O)NS(=O)(=O)c1ccc(NC(=O)COc2ccc(Br)cc2Cl)cc1 | 98 |
| CC(C)(C)OC(=O)N[C@@H](CCC(N)=O)C(=O)NS(=O)(=O)c1ccc(NC(=O)COc2ccc(Br)cc2Cl)cc1 | 685 |
| CC(C)C[C@H](N)C(=O)NS(=O)(=O)c1cccc(NC(=O)COc2ccccc2)c1 | 5.51 |
| O=C(COc1ccc(Br)cc1Cl)Nc1ccc(S(=O)(=O)NC(=O)[C@H](Cc2ccccc2)NC(=O)OCc2ccccc2)cc1 | 116 |
| CC(C)(C)OC(=O)N[C@@H](Cc1ccccc1)C(=O)NS(=O)(=O)c1ccc(NC(=O)COc2ccc(Br)cc2Cl)cc1 | 281 |
| CC(C)C[C@H](N)C(=O)NS(=O)(=O)c1cccc(NC(=O)COc2cccc(-c3ccccc3)c2)c1 | 0.7 |

System: Trypanosoma brucei
Experiment: Potency index, ratio of IC50 of 2-(4-bromo-2-chlorophenoxy)-N-(4-sulfamoylphenylcarbamothioyl)acetamide to IC50 of compound for inhibition of Trypanosoma brucei LeuRS expressed in Escherichia coli BL21 (DE3)-RIPL cells in presence of [14C]leucine incubated for 20 mins followed by incubation with ATP for 15 mins by liquid scintillation counting method
Conditions: not given

| Compound | Ratio IC50 |
| --- | --- |
| CC(C)C[C@H](N)C(=O)NS(=O)(=O)c1ccc(NC(=O)COc2ccc(Br)cc2Cl)cc1 | 5 |
| CC(C)C[C@H](N)C(=O)NS(=O)(=O)c1cccc(NC(=O)COc2cccc(-c3ccccc3)c2)c1 | 250 |

System: Trypanosoma brucei brucei
Experiment: Antitrypanosomal activity against bloodstream form of Trypanosoma brucei brucei 221 assessed as parasite growth inhibition incubated for 72 hrs by resazurin staining based assay
Format: functional, organism-based
Conditions: Trypanosoma brucei, 221, 72 h
How it was run: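 Bloodstream-form T. b. brucei 221 kept in log phase in HMI-11 at 37 °C, 5% CO2, and seeded from a 2×10⁵/mL (2-fold) suspension. Compounds were serially diluted in DMSO and tested in triplicate for 72 h. Resazurin was then added for 5 h more. Fluorescence was read at ex 544/em 590 nm.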

| Compound | IC50 [µM] |
| --- | --- |
| CC(C)C[C@H](N)C(=O)NS(=O)(=O)c1cccc(NC(=O)COc2ccc(-c3ccccc3)cc2)c1 | 33.3 |

System: Trypanosoma brucei brucei
Experiment: Antitrypanosomal activity against bloodstream form of Trypanosoma brucei brucei 221 assessed as parasite growth inhibition at 22 uM incubated for 72 hrs by resazurin staining based assay
Format: functional, organism-based
Conditions: not given

| Compound | inhibition |
| --- | --- |
| CC(C)C[C@H](N)C(=O)NS(=O)(=O)c1cccc(NC(=O)COc2ccc(-c3ccccc3)cc2)c1 | Active |

Reference: ChEMBL document CHEMBL4312032, “Design and synthesis of α-phenoxy-N-sulfonylphenyl acetamides as Trypanosoma brucei Leucyl-tRNA synthetase inhibitors” (Eur J Med Chem, 2020)
